Measurements reported in ChEMBL document CHEMBL2396638, “Structure-activity relationship studies and sleep-promoting activity of novel 1-chloro-5,6,7,8-tetrahydroimidazo[1,5-a]pyrazine derivatives as dual orexin receptor antagonists. Part 2” (Bioorg Med Chem Lett, 2013).

Tests used:
[1] = target: T1, Orexin/Hypocretin receptor type 1 (Homo sapiens, UniProt O43613); experiment: Antagonist activity at human OX1R expressed in CHO cells assessed as inhibition of calcium mobilization by FLIPR assay; type: functional, cell-based
T1 sequence (O43613 whole entry): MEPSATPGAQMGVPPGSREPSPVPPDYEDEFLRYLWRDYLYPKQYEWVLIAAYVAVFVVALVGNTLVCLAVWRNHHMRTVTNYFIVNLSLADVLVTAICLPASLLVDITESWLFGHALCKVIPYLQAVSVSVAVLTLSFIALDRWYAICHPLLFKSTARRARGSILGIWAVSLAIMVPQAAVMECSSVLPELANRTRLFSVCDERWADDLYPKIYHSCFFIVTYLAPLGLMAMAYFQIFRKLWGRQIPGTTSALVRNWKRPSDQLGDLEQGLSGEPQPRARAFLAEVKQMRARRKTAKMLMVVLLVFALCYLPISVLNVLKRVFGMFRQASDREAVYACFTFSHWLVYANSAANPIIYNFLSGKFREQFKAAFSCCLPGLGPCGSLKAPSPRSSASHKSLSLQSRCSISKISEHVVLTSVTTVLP

[2] = Ratio of drug level from brain to plasma in Wistar rat at 100 mg/kg, po after 3 hrs; type: ADME, organism-based; parameters: dose 100 mg/kg, route oral; conditions: read-out: BPR
Method in brief: (§1)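 Male Wistar rats on 12 h light/dark cycle dosed orally at 100 mg/kg in PEG-400. Plasma and brain collected from the same animal at 3 h (±5 min). Blood drawn from caudal vena cava into EDTA and centrifuged for plasma. Brain taken after cardiac perfusion with 0.9% NaCl and homogenized in one volume cold phosphate buffer pH 7.4.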

[3] = Plasma concentration in Wistar rat at 100 mg/kg, po after 3 hrs; type: ADME, organism-based; parameters: dose 100 mg/kg, route oral; method in brief: as §1
[4] = Drug uptake in Wistar rat brain at 100 mg/kg, po after 3 hrs; type: ADME, organism-based; parameters: dose 100 mg/kg, route oral; conditions: read-out: Drug uptake; method in brief: as §1
[5] = target: T2, Orexin receptor type 2 (Homo sapiens, UniProt O43614); experiment: Antagonist activity at human OX2R expressed in CHO cells assessed as inhibition of calcium mobilization by FLIPR assay; type: functional, cell-based
T2 sequence (O43614 whole entry): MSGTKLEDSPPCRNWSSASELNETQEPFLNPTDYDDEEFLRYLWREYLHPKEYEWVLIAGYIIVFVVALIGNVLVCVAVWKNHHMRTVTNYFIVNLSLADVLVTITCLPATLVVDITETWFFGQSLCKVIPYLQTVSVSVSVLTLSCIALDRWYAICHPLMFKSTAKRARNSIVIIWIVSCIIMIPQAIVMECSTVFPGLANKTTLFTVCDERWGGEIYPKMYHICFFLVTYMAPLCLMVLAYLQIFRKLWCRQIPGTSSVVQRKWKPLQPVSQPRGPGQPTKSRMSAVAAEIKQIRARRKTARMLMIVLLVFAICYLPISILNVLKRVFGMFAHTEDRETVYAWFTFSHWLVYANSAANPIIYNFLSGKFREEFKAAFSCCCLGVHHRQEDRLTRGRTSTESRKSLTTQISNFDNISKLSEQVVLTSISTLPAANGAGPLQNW
Method in brief: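 CHO cells stably expressing human OX2R, loaded with fluo-3 AM calcium dye at 37 °C in 5% CO2, then washed. Antagonist added at varying concentrations before an approximate EC80 of orexin A. Ca2+ mobilization read by FLIPR; IC50 taken as concentration inhibiting 50% of the orexin A-induced calcium response.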

[6] = system: MDR1 (human); experiment: Apparent permeability across apical to basolateral side in MDCK cells expressing human MDR1; type: ADME, cell-based, Canis lupus familiaris; conditions: dog
[7] = system: Rattus norvegicus; experiment: Sleep-promoting activity in Wistar rat electroencephalographic model assessed as increase in time spent in rapid eye movement sleep at 100 mg/kg, po measured over 12 hrs relative to vehicle-treated control; type: functional
Method in brief: (§2)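 Freely moving adult male Wistar rats carrying radiotelemetric implants recording EEG, EMG and locomotor activity in the home cage. Oral dose of 100 mg/kg in 100% PEG-400 given at the start of the dark phase. Crossover design with 12 or 16 rats per group and at least 4-day washout. Read-outs over the 12 h night versus vehicle; means ± SEM, paired t-test.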

[8] = system: Rattus norvegicus; experiment: Sleep-promoting activity in Wistar rat electroencephalographic model assessed as reduction of time spent in active wake at 100 mg/kg, po measured over 12 hrs relative to vehicle-treated control; type: functional; parameters: scale not given: the % may be the effect or the level left; method in brief: as §2
[9] = system: Rattus norvegicus; experiment: Sleep-promoting activity in Wistar rat electroencephalographic model assessed as time spent in non-rapid eye movement sleep at 100 mg/kg, po measured over 12 hrs relative to total sleep time (reference value: 85.4 to 87.3%); type: functional; method in brief: as §2
[10] = system: Rattus norvegicus; experiment: Sleep-promoting activity in Wistar rat electroencephalographic model assessed as decrease in home cage activity at 100 mg/kg, po measured over 12 hrs relative to vehicle-treated control; type: functional; parameters: scale not given: the % may be the effect or the level left; method in brief: as §2
[11] = system: MDR1 (human); experiment: Efflux ratio of apparent permeability […] to apical side in MDCK cells expressing human MDR1; type: ADME, cell-based, Canis lupus familiaris; conditions: dog
[12] = system: Rattus norvegicus; experiment: Sleep-promoting activity in Wistar rat electroencephalographic model assessed as increase in time spent in non-rapid eye movement sleep at 100 mg/kg, po measured over 12 hrs relative to vehicle-treated control; type: functional; method in brief: as §2
[13] = system: Rattus norvegicus; experiment: Sleep-promoting activity in Wistar rat electroencephalographic model assessed as time spent in rapid eye movement sleep at 100 mg/kg, po measured over 12 hrs relative to total sleep time (reference value: 12.7 to 14.6%); type: functional; method in brief: as §2
[14] = system: MDR1 (human); experiment: Apparent permeability across basolateral to apical side in MDCK cells expressing human MDR1; type: ADME, cell-based, Canis lupus familiaris; conditions: dog

| Compound | IC50 [1] [nM] | Kp at 3 h [2] | concentration at 3 h [3] [nM] | concentration at 3 h [4] [nM] | IC50 [5] [nM] | further results |
| --- | --- | --- | --- | --- | --- | --- |
| CNC(=O)[C@@H](c1ccccc1)N1CCn2c(C3CC3)nc(Cl)c2[C@@H]1CCc1ccc(C(F)(F)F)cc1 | 30 | – | – | – | – | – |
| CCc1nc(Cl)c2n1CCN([C@@H](C(=O)NC)c1ccccc1)[C@H]2CCc1ccc(C(F)(F)F)c(F)c1F | 17 | 0.1 | 6770 | 695 | 14 | – |
| CCc1nc(Cl)c2n1CCN([C@@H](C(=O)NC)c1ccccc1)[C@H]2CCc1cc(F)c(C(F)(F)F)cc1F | 32 | – | – | – | 17 | – |
| CCc1nc(Cl)c2n1CCN([C@@H](C(=O)NC)c1ccccc1)[C@H]2CCc1cc(F)c(C(F)(F)F)c(F)c1 | 16 | – | – | – | 8 | – |
| CCc1nc(Cl)c2n1CCN([C@@H](C(=O)NC)c1ccccc1)[C@H]2CCc1ccc(F)c(F)c1F | 30 | 0.05 | 387 | 18 | 5 | – |
| CCc1nc(Cl)c2n1CCN([C@@H](C(=O)NC)c1ccccc1)[C@H]2CCc1ccc(F)c(C(F)(F)F)c1 | 378 | – | – | – | 16 | – |
| CCc1nc(Cl)c2n1CCN([C@@H](C(=O)NC)c1ccccc1)[C@H]2CCc1cccc(C(F)(F)F)c1F | 16 | 0.07 | 1860 | 136 | 9 | – |
| CNC(=O)[C@@H](c1ccccc1)N1CCn2c(C3CC3)nc(Cl)c2[C@@H]1CCc1ccc(C(F)(F)F)c(F)c1 | 53 | 0.07 | 6800 | 450 | 10 | – |
| CNC(=O)[C@@H](c1ccccc1)N1CCn2c(C3CC3)nc(Cl)c2[C@@H]1CCc1ccc(C(F)(F)F)cc1F | 94 | 0.05 | 6760 | 338 | 26 | – |
| CNC(=O)[C@@H](c1ccccc1)N1CCn2c(C3CC3)nc(Cl)c2[C@@H]1CCc1ccc(OC(F)F)c(F)c1 | 170 | – | – | – | 2 | – |
| CCc1nc(Cl)c2n1CCN([C@@H](C(=O)NC)c1ccccc1)[C@H]2CCc1cccc(C(F)(F)F)c1 | 72 | – | – | – | 10 | – |
| CCc1nc(Cl)c2n1CCN([C@@H](C(=O)NC)c1ccccc1)[C@H]2COc1ccc(C(F)(F)F)cc1 | 431 | – | – | – | 9 | – |
| CCc1nc(Cl)c2n1CCN([C@@H](C(=O)NC)c1ccccc1)[C@H]2COc1cccc(C(F)(F)F)c1 | 312 | – | – | – | 4 | – |
| CCc1nc(Cl)c2n1CCN([C@@H](C(=O)NC)c1ccccc1)[C@H]2CCc1ccc(C#N)cc1 | 3900 | – | – | – | 16 | – |
| CCc1nc(Cl)c2n1CCN([C@@H](C(=O)NC)c1ccccc1)[C@H]2CCc1ccc(OC(F)F)cc1 | 74 | – | – | – | 1 | – |
| CCc1nc(Cl)c2n1CCN([C@@H](C(=O)NC)c1ccccc1)[C@H]2CCc1ccc(OC(F)(F)F)cc1 | 203 | – | – | – | 18 | – |
| CCc1nc(Cl)c2n1CCN([C@@H](C(=O)NC)c1ccccc1)[C@H]2CCc1ccc(C(F)(F)F)c(F)c1 | 18 | 0.12 | 9820 | 1220 | 7 | Papp A→B [6]: 1.98 ×10⁻⁶ cm/s; Activity [7]: 9%; Activity [8]: 13%; Activity [9]: 86.2%; Activity [10]: 36%; efflux ratio [11]: 35; Activity [12]: 16%; Activity [13]: 13.8%; Papp B→A [14]: 68.8 ×10⁻⁶ cm/s |
| CCc1nc(Cl)c2n1CCN([C@@H](C(=O)NC)c1ccccc1)[C@@H]2CCc1ccc(C(F)(F)F)c(F)c1 | 547 | – | – | – | 227 | – |
| CCc1nc(Cl)c2n1CCN([C@@H](C(=O)NC)c1ccccc1)[C@H]2CCc1ccc(C(F)(F)F)c(Cl)c1 | 20 | 0.08 | 1600 | 128 | 18 | – |
| CCc1nc(Cl)c2n1CCN([C@@H](C(=O)NC)c1ccccc1)[C@H]2CCc1ccc(C(F)(F)F)cc1F | 45 | 0.06 | 6420 | 363 | 12 | – |
| CNC(=O)[C@@H](c1ccccc1)N1CCc2cc(OC)c(OC)cc2[C@@H]1CCc1ccc(C(F)(F)F)cc1 [ALMOREXANT] | – | – | – | – | – | Activity [7]: 38%; Activity [8]: 20%; Activity [9]: 85.8%; Activity [10]: 43%; Activity [12]: 20%; Activity [13]: 14.2% |
